Data set [1] deals with GABA B receptor (Rattus norvegicus) (UniProt Q9Z0U4+O88871). In words: Displacement of [3H]GABA from GABA-B binding sites in brain homogenates (relative to 100 uM baclofen) at 100 uM. Type of data set: tissue-based. The essentials: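 Rat brain membrane binding (male Sprague-Dawley) using 10 nM [3H]GABA, with 100 µM isoguvacine present to block GABA-A sites. Test concentration 100 µM. Percent inhibition expressed relative to 100 µM baclofen. Mean of two separate experiments, each in triplicate.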
(Displacement assays read how much labelled ligand stays bound in the presence of the test substance.)

Data set [2] concerns the target GABA-A receptor; anion channel (Rattus norvegicus) (UniProt O09028+P15431+P18506+P18508+P19969+P20236+P23574+P23576+P28471+P28473+P30191+P62813+P63079+P63138+Q91ZM7+Q9ES14). The data set is described as follows: Displacement of [3H]-GABA from Gamma-aminobutyric acid A receptor binding sites in brain homogenates (relative to 1 mM GABA) at 100 uM. Type of data set: tissue-based. The essentials:
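Male Sprague-Dawley rat brain, frozen, homogenized in 50 mM Tris-citrate (pH 7.1 at 4 °C). Membranes treated with 0.05% Triton X-100 for 30 min at 37 °C and resuspended at 0.5–1.0 mg/mL protein. Incubated with 8 nM [3H]GABA for 5 min at 4 °C, stopped by centrifugation, and counted by scintillation. Test concentration 100 µM. Expressed as percent of the inhibition given by 1 mM GABA. Mean of two experiments, each in triplicate.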

In data set [3] the test system is Mus musculus. The data set is described as follows: In vivo anticonvulsant activity against pentylene tetrazole seizure threshold(SMC) in mice 4 hr after sc administration; indicates inactive at 600 mg/kg. It counts as functional, organism-based. The arrangement: dose 600 mg/kg.
For data set [4], the system named is Mus musculus. In words: In vivo anticonvulsant activity against pentylenetetrazole seizure threshold(SMC) in mice 0.5 hr after sc administration; indicates inactive at 600 mg/kg. Type of data set: functional, organism-based. Also noted: dose 600 mg/kg.
Data set [5] deals with Mus musculus. The data set is described as follows: In vivo anticonvulsant activity against electric shock induced seizures(MES) in mice 0.5 hr after ip administration; indicates inactive at 600 mg/kg. It counts as functional, organism-based. Also noted: dose 600 mg/kg.
Data set [6] deals with Mus musculus. The data set is described as follows: In vivo anticonvulsant activity against electric shock induced seizures(MES) in mice 4 hr after ip administration; indicates inactive at 600 mg/kg. Type of data set: functional, organism-based. Also noted: dose 600 mg/kg.
Data set [7] deals with Mus musculus. In words: In vivo neurotoxicity at 600 mg/kg, number of animals exhibiting neurotoxicity in the rotarod test / number of animals tested at 0.5 hr; 0/4. Also noted: dose 600 mg/kg. It counts as toxicity, organism-based. Background: Falling from the rotarod earlier than controls is read as motor impairment.
The subject of data set [8] is Mus musculus. The data set is described as follows: In vivo neurotoxicity at 600 mg/kg, number of animals exhibiting neurotoxicity in the rotarod test / number of animals tested at 4 hr; 0/2. It counts as toxicity, organism-based. The arrangement: dose 600 mg/kg.

In ChEMBL document CHEMBL1122654, “Phosphorus analogues of gamma-aminobutyric acid, a new class of anticonvulsants” (J Med Chem, 1984) one finds inhibition, Anticonvulsant activity and Toxicity data, which are given here for one compound.

Calls of active or inactive are those of the source.

As for `NCCOP(=O)(O)c1ccccc1`, the inhibition (usually the share of the control response that was lost under treatment) in data set [1] came out at 16%; in data set [2], 15%. For the same compound, the Anticonvulsant activity result in the data set on Mus musculus [3], with Mus musculus [4], in the data set with Mus musculus [5] and in the data set on Mus musculus [6] was “inactive” in each case. Besides, the Toxicity in the data set with Mus musculus [7] and in the data set with Mus musculus [8] was 0 each time.
